LANA-H2A inh: blocks KSHV LANA binding to histone H2A/H2B | cell-free LANA-H2A/H2B peptide, fluorescence polarization | AID 2629 | Q9QR71 | 0.6% of 320,000 active | inhibition, % (concentration not given with the values); in the data active = inhibition mostly above about 10%, no sharp cut-off; inactive = mostly below about 6.7%
ZTA DNA inh: counter-screen for EBNA-1 inhibitors: inhibitors of Epstein-Barr virus ZTA; 0.15% of 320,000 active; inhibition, % at 11 µM; ZTA-DNA binding, fluorescence polarization; in the data active = inhibition above about 33%
EBNA-1 inh: blocks EBNA-1 binding to DNA; AID 1950; inhibition, % at 14.8 µM; EBNA-1 DNA binding, fluorescence polarization; 0.34% of 300,000 active; in the data active = inhibition above about 28%
HNF4A DNA FP: change in binding of human HNF4 alpha to DNA | P41235 | HNF4a-FITC DNA binding, fluorescence polarization, 1 h | activity change, % at 10 µM | 0.3% of 360,000 active | AID 1224865; in the data active = activity change above about 30%, passing the limit was not always enough
Target sequence (P41235 whole entry, looked up): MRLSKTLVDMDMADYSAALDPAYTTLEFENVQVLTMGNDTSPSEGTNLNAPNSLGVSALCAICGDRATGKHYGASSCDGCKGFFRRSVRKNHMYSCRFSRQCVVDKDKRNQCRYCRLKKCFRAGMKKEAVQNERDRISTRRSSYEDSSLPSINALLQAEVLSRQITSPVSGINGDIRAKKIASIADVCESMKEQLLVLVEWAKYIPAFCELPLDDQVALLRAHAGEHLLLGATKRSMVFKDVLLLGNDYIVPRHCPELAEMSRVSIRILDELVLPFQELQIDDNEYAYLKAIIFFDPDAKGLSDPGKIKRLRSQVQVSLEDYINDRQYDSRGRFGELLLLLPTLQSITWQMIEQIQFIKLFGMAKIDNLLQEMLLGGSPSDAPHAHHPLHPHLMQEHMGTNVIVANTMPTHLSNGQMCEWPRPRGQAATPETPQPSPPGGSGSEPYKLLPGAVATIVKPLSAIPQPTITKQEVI
A1 inh: inhibitors of the anti-apoptotic protein A1, read as caspase activation. 0.066% of 330,000 active. MEF A1-2A-BIM cells, Caspase-Glo 3/7 luminescence, 3 h; percent of clofoctol response, vehicle zero. caspase activation, % (no concentration beside the values). AID 2462;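 active = over half of replicate activation scores above 10%, or exactly half above 10 with the replicate mean above 10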
CSN deneddyl inh: CSN deneddylation inhibition; Q92905; Purified CSN, SCF-Nedd8-OG deneddylation, fluorescence polarization; inhibition, % at 12.5 µM; 0.38% of 360,000 active; AID 651999;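 active = pattern-corrected inhibition above about 35%, with an unprinted fluorescence ratio check between 0.5 and 1.5, limit read from the data, passing the limit was not always enough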;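 also: 0% = enzyme with substrate and 100% = substrate without enzyme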
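assay system = purified human Csn5 enzyme expressed in HEK293T cells | amount = 0.24 nM enzyme | buffer or medium = Tris/NaCl/DTT buffer, pH 7.5 | reagent = 10 nM SCFSkp2-Nedd8OG | compound = one concentration, 12.5 µM, 0.25% DMSO | times = 90 min reaction at room temperature | signal = FP | read-out basis = % inhibition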
* = called active by the depositor; u = inconclusive; x = not tested or not shown; + = active, no number. Most compounds without a hit are left out; they make up all but 1.5% or so of the library.

SMILES	LANA-H2A inh	ZTA DNA inh	EBNA-1 inh	HNF4A DNA FP	A1 inh	CSN deneddyl inh
COc1ccc(/C=c2\s/c(=C/C(=O)c3ccc(C)cc3)[nH]c2=O)cc1OC	-1.1	4.0	-4.9	66.7*	0.4	31.8
COc1ccccc1Cc1c(-c2ccccc2)nc2c(C)cc(Br)cn12	x	x	x	9.1	x	96.7*
COc1ccc(C(=O)/C=C2\Sc3ccccc3N2C)cc1	-4.4	5.4	1.3	-1.4	-0.3	-10.3
COc1cc(/C=C(/C#N)c2nc3ccccc3[nH]2)ccc1OCC(=O)Nc1ccccc1C	11.7	12.3	-11.0	-9.3	7.2*	8.7
Cc1cc(C)c2cc(C#N)c(NCCNC(=O)c3ccccn3)nc2c1	x	x	x	3.7	x	-0.2
COc1cccc2cc(-c3nc(-c4cccs4)cs3)c(=O)oc12	-3.2	-2.9	-8.6	40.5*	-0.1	15.5
Cn1c(=O)c(Nc2ccc(Cl)cc2)c2c3c(cccc31)C(=O)c1ccccc1-2	65.6*	2.8	-5.2	x	-0.5	x
COC(=O)C[C@H]1CC[C@@H](NS(=O)(=O)c2ccc(C)cc2)[C@@H](CO)O1	x	x	x	-3.9	x	-3.6
O=C(COc1ccccc1)NC1CCCCCCC1	8.9*	-25.3	10.4	6.3	-0.4	4.2
Cc1c(-c2ccccc2)[n+](=O)c(-c2ccc(Cl)cc2)c(C)n1[O-]	0.4	7.7	8.7	-2.6	-0.2	-0.2
c1cc2c3c(cccc3c1)NC1(CCCCCC1)N2	2.1	-0.3	1.9	6.8	u	2.3
CSc1ncccc1C(=O)N1CCCC(CCC(=O)NCc2ccc(F)c(F)c2)C1 (stereo not drawn)	14.3*	-0.8	1.6	-0.8	-0.8	-2.3
COc1cc(N)c(Cl)cc1C(=O)OCC(=O)N1CCCCCC1	0.3	-21.2	x	1.4	0.5	-3.0
COc1ccccc1Cc1c(-c2ccc(C#N)cc2)nc2c(Cl)cc(C(F)(F)F)cn12	x	x	x	60.8	x	45.7*
O=C(c1cc(C2CC2)on1)N1CCCC(N2CCN(c3ccc(F)cc3)CC2)C1 (stereo not drawn)	12.6*	-28.1	-1.2	1.2	-0.5	0.0
OC(c1cccc(Cl)c1)c1nc(/C=C/c2ccc(C(F)(F)F)cc2)cs1 (stereo not drawn)	x	x	x	-0.9	x	0.1
OCC1OC(Nc2ccccc2C=NO)C(O)C1O (stereo not drawn)	x	x	x	1.3	x	0.9
O=C(/C=C/c1ccc(Br)cc1)NC(=S)Nc1ccc(S(=O)(=O)Nc2nccs2)cc1	-1.0	-4.6	-7.5	-43.9	-1.5	74.8*
COc1ccc(OC)c(-c2nn(-c3ccccc3)cc2C(=O)N2CCc3ccccc3C2)c1	+	-23.2	x	-0.2	0.7	-0.7
COc1ccc(CCNC(=O)c2ccc(CS(=O)(=O)c3ccc(Cl)cc3)o2)cc1OC	26.9*	-2.4	-9.6	0.5	-0.2	-2.7
CCOCCC(=O)Nc1ccc2c(c1)c(=O)n(C)n2CC=C(C)C	x	x	x	-1.4	x	-4.0
CC1CC(C)CN(CCC(=O)Nc2ccc(Br)cc2)C1 (stereo not drawn)	3.6	-12.5	-11.1	1.6	0.1	3.1
COc1cc(-c2cc(-c3ccc(F)cc3)nc(N)c2C#N)ccc1O	1.3	2.3	0.9	83.0*	0.8	-8.5
N#Cc1cc2c([nH]c1=O)CCCC2	9.1*	-8.5	0.9	-0.5	1.2	-1.0
CS(=O)(=O)c1sc(C#N)c2c1C(=O)CC(c1ccccc1)C2 (stereo not drawn)	4.1	5.7	5.3	0.6	56.6*	6.0
SMILES	LANA-H2A inh	ZTA DNA inh	EBNA-1 inh	HNF4A DNA FP	A1 inh	CSN deneddyl inh
O=C(O)CCN1C(=O)/C(=C/c2ccc(-c3nc4ccccc4s3)o2)SC1=S	-1.7	7.4	-2.7	59.9*	-0.4	193.0
COc1ccc2c(c1OC)C(C1c3c(cc4c(c3OC)OCO4)CCN1C)OC2=O (stereo not drawn)	-1.9	-6.8	2.0	-2.6	-1.0	0.6
O=C(O)c1ccc(CNC(=O)c2ccc3c(c2)OCCO3)cc1	-8.0	5.4	2.6	4.8	0.2	2.6
COc1ccc2nc(-c3ccccc3)[nH]c(=O)c2c1	x	x	x	-0.6	x	-3.8
CCOC(=O)/C=c1\s/c(=C\c2ccc(C(F)(F)F)cc2)c(=O)n1CC(=O)NCc1ccco1	-7.4	0.8	-18.8	9.5	0.0	12.1
Cc1cc(C(=O)N/N=C/c2ccc(-c3cccc(Cl)c3Cl)o2)n[nH]1	1.3	12.0	13.1	12.9	-0.8	-2.6
O=C(Nc1ccc(-n2cnnn2)cc1)C1CCCCC1	13.3*	14.4	-3.9	3.1	0.9	-0.5
Cc1cc(-c2ccc(N=Nc3c(S(=O)(=O)O)cc4cc(S(=O)(=O)O)cc(N)c4c3O)c(C)c2)ccc1N=Nc1c(S(=O)(=O)O)cc2cc(S(=O)(=O)O)cc(N)c2c1O	12.7	181.5*	69.4*	x	-1.6	x
CCCCC(=O)Nc1sc2c(c1C(=O)OCC)CCC(C=O)=C2Cl	1.9	3.6	2.5	1.1	0.9	2.2
Cc1ccc(C)c(CSC2=NCCN2S(=O)(=O)c2ccccc2)c1	-4.1	-12.4	7.6	4.7	-0.1	-5.6
COc1cc(/C=C(/C#N)c2nc3ccccc3[nH]2)ccc1OCC(=O)Nc1ccccc1C(C)C	0.1	8.0	4.8	0.8	10.0*	0.2
Cc1[nH]c(=O)[nH]c(=O)c1CSCC(=O)OCC(=O)Nc1ccccn1	-4.8	3.0	3.1	-5.3	-0.2	93.5*
CSc1ccc(CN2CCC2(C)C(=O)Nc2ccc3c(c2)OCO3)cc1 (stereo not drawn)	x	x	x	-3.1	x	-0.8
Cc1ccc(-c2nc3cccnc3s2)cc1NC(=O)C1c2ccccc2Oc2ccccc21	x	x	x	39.8*	x	36.0*
COc1ccc2cc(C(=O)Nc3ccc(F)cc3)sc(=O)c2c1OC	-0.9	3.4	-1.2	-1.3	0.0	40.8*
Cc1ccc(Cn2ccc(NC(=O)c3cc(-c4ccco4)on3)n2)cc1	-1.3	5.2	15.7	16.1	-0.5	51.6*
Cc1cccc(OCC(O)CN2CC3(C)CC2CC(C)(C)C3)c1 (stereo not drawn)	-5.2	6.9	5.0	0.6	0.4	4.5
COc1ccccc1CN1C(=O)[C@@H]2C(CCC(N)=O)NC3(C(=O)Nc4c3ccc(Cl)c4C)[C@@H]2C1=O (stereo partly drawn)	1.7	-10.8	-1.7	0.0	-0.2	3.3
O=c1c2ccccc2sn1-c1ccc(F)cc1	-2.2	-12.5	x	5.5	-11.7	6.8
Cc1ccc(-c2cc3c(N=O)c4ccccc4c-3n[nH]2)cc1	8.0	5.5	16.2	8.0	-7.7	24.9

Screening data (PubChem BioAssay)
